# This is a sample that favours compounds with a hit; in the whole collection about 1.2% have one here.
# ASAP1 inh – blocks human ASAP1-stimulated Arf1 GTP hydrolysis; Q9ULH1; GDP FP detection; inhibition, % at 16.5 µM; actives 0.19% (n = 360,000); AID 624377; in the data active means inhibition above about 25%
# PREPL inhibitor – inhibits the human prolyl oligopeptidase-like enzyme; recombinant PREPL, fluorescence polarization activity-based probe; inhibition, % at 5.96 µM; actives 0.68% (n = 320,000)
# IDE cell activ – activators of human insulin-degrading enzyme in cells | P14735 | HEK cells, FAbeta-B cleavage, fluorescence polarization; 0% vehicle, 100% cell-free pure enzyme wells | activation, % at 5.96 µM | actives 0.073% (n = 340,000) | AID 493087;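 active means activation above the mean of all tested compounds plus 3 SD, set per screening campaign, cut at about 17% in these data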
# Target sequence (P14735 whole entry, looked up): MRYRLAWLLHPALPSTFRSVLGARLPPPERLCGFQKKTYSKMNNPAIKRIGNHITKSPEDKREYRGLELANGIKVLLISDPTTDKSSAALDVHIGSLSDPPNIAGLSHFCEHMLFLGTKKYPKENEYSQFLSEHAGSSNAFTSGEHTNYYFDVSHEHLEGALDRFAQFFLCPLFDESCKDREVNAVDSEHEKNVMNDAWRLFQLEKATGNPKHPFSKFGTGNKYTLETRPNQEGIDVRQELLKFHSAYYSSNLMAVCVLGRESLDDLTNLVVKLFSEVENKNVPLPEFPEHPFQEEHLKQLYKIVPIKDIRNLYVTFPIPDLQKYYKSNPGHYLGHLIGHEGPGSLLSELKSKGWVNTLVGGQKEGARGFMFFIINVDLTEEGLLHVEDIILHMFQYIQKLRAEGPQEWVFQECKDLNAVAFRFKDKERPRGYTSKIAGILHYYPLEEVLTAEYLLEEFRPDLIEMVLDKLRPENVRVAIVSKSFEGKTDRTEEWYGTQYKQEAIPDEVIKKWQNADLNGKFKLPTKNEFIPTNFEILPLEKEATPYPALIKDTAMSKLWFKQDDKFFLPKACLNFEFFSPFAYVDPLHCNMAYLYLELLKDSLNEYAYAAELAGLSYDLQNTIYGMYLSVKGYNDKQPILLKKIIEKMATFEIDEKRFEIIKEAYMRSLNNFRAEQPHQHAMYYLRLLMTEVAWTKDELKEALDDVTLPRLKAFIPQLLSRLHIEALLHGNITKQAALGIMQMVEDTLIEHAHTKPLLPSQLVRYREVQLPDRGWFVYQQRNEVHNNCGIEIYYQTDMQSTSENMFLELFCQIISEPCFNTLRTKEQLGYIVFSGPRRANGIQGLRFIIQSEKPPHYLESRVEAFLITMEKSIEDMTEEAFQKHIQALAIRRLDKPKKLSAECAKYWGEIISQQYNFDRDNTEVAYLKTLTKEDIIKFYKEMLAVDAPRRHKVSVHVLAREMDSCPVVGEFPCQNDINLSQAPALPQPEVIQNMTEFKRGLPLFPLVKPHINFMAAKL
# IDE inh – cellular human IDE inhibition; inhibition, % at 5.59 µM; AID 434962; HEK cells, FAbetaB cleavage, fluorescence polarization; actives 0.41% (n = 320,000);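 active means percent inhibition above the average of all tested compounds plus 3 SD, set per screening campaign, cut at about 16% in these data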;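 further: IDE supplied by intact live HEK cells; FP after avidin binding of uncleaved biotin substrate so inhibition keeps polarization high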
# ARFGAP1 inhibitor – inhibits rat ARF GTPase activating protein 1; actives 0.26% (n = 360,000); Arfgap1-stimulated ARF1 GTP hydrolysis, GDP FP detection; AID 651572; inhibition, % at 16.5 µM; Q62848;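 active means inhibition above a per-plate limit, mean inhibition of low control wells plus 3 SD, cut at about 25% in these data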
#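 Replicates: Single well per compound | Assay system: Truncated rat Arfgap1 GAP domain | Control set: No-Arfgap1 wells (100%) versus DMSO full-reaction wells (0%) | Times: Enzyme reaction 120 min at 25 °C after 20 min preincubation | Reagent: Human ARF1(Δ1-17)-GTP substrate | Measured by: Tracer-displacement fluorescence polarization with EDTA stop, 620/688 nm | Measure: Percent inhibition of Arfgap1-stimulated GTP hydrolysis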
# PREPL confirm – confirmation of human PREPL enzyme inhibitors | recombinant PREPL, fluorescence polarization activity probe | AID 2803 | actives 67% (n = 2,000) | inhibition, % at 5.96 µM | shares compounds with PREPL inhibitor
# Numbers stand for hits; - = inactive; . = no result given. Unless noted, no stated cut-off is given here; in the data, active means inhibition above about 43%; inactive means the rest.
SMILES,ASAP1 inh,PREPL inhibitor,IDE cell activ,IDE inh,ARFGAP1 inhibitor,PREPL confirm
CCN1/C(=C\C(C)=O)Sc2ccc(OC)cc21,.,-,-,-,.,.
COc1ccc(C(C)(C)C)cc1NC(=O)OC[C@@H]1CSCCS(=O)(=O)N1,-,.,.,.,-,.
CCOC(=O)C1CCCN(C(=O)c2ccc(OC)cc2OC)CC1 (configuration not stated),-,.,.,.,-,.
COc1c(C(=O)Nc2ccc(CN3CCOCC3)cc2)cc2ccccc2c1Br,-,-,-,-,-,.
CC(C)(C)OC(=O)C[C@H]1C/C=C\C[C@H](CC(=O)N[C@@H](CO)Cc2ccccc2)C(=O)N[C@H](C(C)(C)C)COC1=O,-,-,-,-,-,.
CCCCc1ccc(NC(=S)Nc2ccc(Nc3ccc(OC)cc3)cc2)cc1,-,46.6,-,-,-,.
O=C(COc1ccccc1Cl)Nc1ccc(N2CCN(C(=O)c3ccccc3)CC2)cc1,-,63.8,-,-,-,61.5
Cn1c(O)c(/C=C2\C=Nc3ccccc32)sc1=Nc1ccc(C(=O)O)cc1,-,-,-,-,-,.
O=C(Nc1ccc(C(F)(F)F)cc1)N1CCN(c2ccnc3cc(Cl)ccc23)CC1,-,-,.,30,-,.
O=C1N[C@@H](c2ccccc2)COC(=O)[C@@H](Cc2ccc(F)cc2)C/C=C\C[C@H]1CC(=O)N(CCO)Cc1ccccc1,-,-,-,-,-,.
COc1cccc(C2CC(c3ccc(F)cc3)Nc3nc(N)nn32)c1 (configuration not stated),-,44,-,-,-,46
CCCCNc1ccc2c(c1)OC[C@@H](CC(C)C)NS2(=O)=O,-,.,.,.,-,.
CN1CCN(C(=O)C2=C[C@H](c3ccc(C(F)(F)F)cc3)C[C@H](OCCCCO)O2)CC1,-,-,-,-,-,.
O=C(CN1C(=O)S/C(=C\C=C\c2ccccc2)C1=O)Nc1ccccc1C(=O)O,-,-,-,-,-,.
Cc1ccn2c(=O)nc(SCC(=O)c3ccccc3)nc2c1,-,-,-,-,-,.
Cn1c(N)c(C(=O)COC(=O)/C=C/c2cccc(F)c2)c(=O)n(C)c1=O,-,44,-,-,-,-
Cc1c(C(=O)N(C)Cc2ccc(F)cc2)sc(=O)n1Cc1ccccc1C#N,-,.,.,.,-,.
Cc1cccc(OCC(=O)Nc2ccc(N3CCN(C(=O)c4ccccc4)CC3)cc2)c1,-,55.0,-,-,-,58.0
CNCCCOc1cc(C)cc(C)c1C,-,-,-,-,-,.
CC(=O)N1CCN(c2ccccc2NC(=O)COc2ccc(Cl)cc2Cl)CC1,-,-,-,-,-,.
CC1C(=O)N2CCCc3cc(NC(=O)C(=O)NCc4ccc5c(c4)OCO5)cc1c32 (configuration not stated),-,-,-,-,-,.
CC1(C)CCCN(Cc2c(O)ccc3c(=O)c(-c4nc5ccccc5s4)c(N)oc23)C1,-,44,-,-,-,-
CNC(=S)N1N=C(c2ccc(C)cc2)CC1c1ccc(N(C)C)cc1 (configuration not stated),-,51,-,-,-,57
C/C=C/c1ccc(OCC(=O)Nc2cc(Cl)ccc2-n2cncn2)c(OC)c1,-,-,-,-,-,.
COC(=O)CCC(=O)OC1(C)C(=O)C2=CN(Cc3ccc(OC)cc3)C(c3ccc(OC)cc3)=CC2=C(Br)C1=O (configuration not stated),-,-,-,-,-,.
SMILES,ASAP1 inh,PREPL inhibitor,IDE cell activ,IDE inh,ARFGAP1 inhibitor,PREPL confirm
COc1ccc(-c2csc3nc[nH]c(=O)c23)cc1OC,-,-,-,-,-,.
COc1ccc(-c2c(-c3cc(OC)cc(OC)c3)n(C)c3ccc(-c4ccc(OC)nc4)cc23)cc1,-,-,-,-,-,.
Cc1ccc(NC(=O)c2sc3ncn(CC(=O)N4CCN(c5ccccn5)CC4)c(=O)c3c2C)cc1,-,.,.,.,-,.
CCCn1c(SCC(=O)c2c[nH]c3ccccc23)nnc1-c1ccncc1,-,44,-,-,-,-
CC(=O)c1ccc(OCC(O)COc2ccc(C(C)=O)cc2)cc1,-,-,-,-,-,.
COc1ccccc1NC(=O)Nc1nc(CC(=O)Nc2ccc(N(C)C)cc2)cs1,-,47,-,-,-,43
COc1ccc(CCNC(=O)c2cc3c(=O)n4cccc(C)c4nc3n(CCCN3CCOCC3)c2=N)cc1,-,53,-,-,-,56
Cc1c(Cl)c([N+](=O)[O-])nn1CCCC(=O)Nc1cccc(Cl)c1Cl,-,47.3,-,-,-,-
Fc1ccc2cc(C3=CCCCC3)ncc2c1,-,.,.,.,-,.
CC(C)Oc1ccc(C(=O)Nc2ccc(N3CCN(C(=O)c4ccco4)CC3)cc2)cc1,-,-,-,-,-,.
COC(=O)CCC(=O)OC1(C)C(=O)C2=CN(CCc3c[nH]c4ccccc34)C(c3ccc(OC)cc3)=CC2=C(Br)C1=O (configuration not stated),.,-,-,-,.,.
O=C(COc1ccccc1[N+](=O)[O-])Nc1ccc(N2CCN(C(=O)c3cccs3)CC2)cc1,-,44.4,-,-,-,64.4
COc1ccc(CNC(=O)c2c(N)n(CCCN3CCOCC3)c3nc4ccccc4nc23)cc1,-,69,-,-,-,50
CCOc1ccc2nc(N3C(=O)C(O)=C(C(=O)c4ccco4)C3c3ccco3)sc2c1 (configuration not stated),-,-,-,-,-,.
Cc1[nH][nH]c(=O)c1C(c1ccc(-c2ccc(C(=O)O)cc2)o1)c1c(C)[nH][nH]c1=O,-,.,-,.,28.5,.
Cc1ccc(C)[n+](CC(=O)N2CCCCC2)c1,-,.,-,.,-,.
Cc1ccccc1C1CC(c2ccc(F)cc2)Nc2nc(N)nn21 (configuration not stated),-,44,-,-,-,-
O=C(COc1ccccc1)NNc1c2ccccc2nc2ccccc12,-,45.5,-,-,-,-
O=c1cc(-c2ccccc2)oc2ccccc12,-,-,-,-,-,.
CCN(CC)c1ccc(N)cc1,.,64,-,-,.,-
Cc1cccc(N2CCN(C(=O)Cc3ccc(-n4c(=O)[nH]c5ccsc5c4=O)cc3)CC2C)c1 (configuration not stated),-,-,-,-,-,.
